Experiments:
[1] = biological target: Alpha amylase (Homo sapiens) (UniProt P0DUB6); assay: Inhibition of human alpha-amylase at 100 ug/ml using starch as substrate preincubated for 30 mins by 3,5-dinitrosalicylic acid color reagent based assay relative to control
In short: (§1)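 Test samples were prepared as a DMSO stock of 10 mg/10 mL and assayed at 50, 100 and 200 μg mL–1. Enzyme was at 1 unit per mL in 20 mM sodium phosphate, pH 6.9. Sample and enzyme were incubated 30 min at 25 °C. DNSA colour reagent was added, then heated 15 min at 85 °C and read at 595 nm. Soluble potato starch (0.5–1% w/v) was the substrate. Inhibition % was taken against a DMSO control, with blanks correcting background.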

[2] = biological target: Alpha amylase (Homo sapiens) (UniProt P0DUB6); assay: Inhibition of human alpha-amylase at 200 ug/ml using starch as substrate preincubated for 30 mins by 3,5-dinitrosalicylic acid color reagent based assay relative to control; in short: as §1
[3] = biological target: Alpha amylase (Homo sapiens) (UniProt P0DUB6); assay: Inhibition of human alpha-amylase at 50 ug/ml using starch as substrate preincubated for 30 mins by 3,5-dinitrosalicylic acid color reagent based assay relative to control; in short: as §1

Chain of Alpha amylase (Homo sapiens) (P0DUB6 whole entry, looked up): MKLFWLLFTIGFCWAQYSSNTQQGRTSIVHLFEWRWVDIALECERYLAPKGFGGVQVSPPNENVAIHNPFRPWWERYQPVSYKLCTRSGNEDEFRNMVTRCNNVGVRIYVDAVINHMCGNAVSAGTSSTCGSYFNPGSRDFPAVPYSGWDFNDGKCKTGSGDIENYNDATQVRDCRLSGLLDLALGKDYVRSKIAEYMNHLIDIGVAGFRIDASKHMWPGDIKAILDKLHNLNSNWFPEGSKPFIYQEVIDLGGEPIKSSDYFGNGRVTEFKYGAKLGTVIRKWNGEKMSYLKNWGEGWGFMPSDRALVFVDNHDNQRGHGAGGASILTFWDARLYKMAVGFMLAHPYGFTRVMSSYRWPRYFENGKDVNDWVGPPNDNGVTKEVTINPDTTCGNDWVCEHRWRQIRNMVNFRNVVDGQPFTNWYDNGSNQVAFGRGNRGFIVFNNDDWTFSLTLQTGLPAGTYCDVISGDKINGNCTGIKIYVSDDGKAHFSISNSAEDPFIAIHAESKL

Molecule `Cc1ccc(/N=C2/NC(=O)/C(=C/c3cn(-c4ccccc4)nc3-c3ccc(Cl)cc3)S2)cc1` has an inhibition [1] of 81.1%, an inhibition [2] of 75% and an inhibition [3] of 50.9%.
`Cc1ccc(/N=C2/NC(=O)/C(=C/c3cn(-c4ccccc4)nc3-c3ccc(F)cc3)S2)cc1` was tested, and the inhibition [1] was 81.6%, the inhibition [2] was 78% and the inhibition [3] was 77.1%.
Work on `C[C@H]1O[C@H](O[C@H]2[C@H](O)[C@@H](O)[C@@H](O[C@H]3[C@H](O)[C@@H](O)C(O)O[C@@H]3CO)O[C@@H]2CO)[C@H](O)[C@@H](O)[C@@H]1N[C@H]1C=C(CO)[C@@H](O)[C@H](O)[C@H]1O` (some centres undefined) yielded an inhibition [1] of 53.8%, an inhibition [2] of 63.7% and an inhibition [3] of 48.6%.
Molecule `Cc1ccc(/N=C2/NC(=O)/C(=C/c3cn(-c4ccccc4)nc3-c3ccccc3)S2)cc1` has an inhibition [1] of 81.6%, an inhibition [2] of 84.3% and an inhibition [3] of 48.1%.
In the case of `Cc1ccc(/N=C2/NC(=O)/C(=C/c3cn(-c4ccccc4)nc3-c3ccc(C)cc3)S2)cc1`, the inhibition [1] was 83.7%, the inhibition [2] was 84% and the inhibition [3] was 79.2%.
For `Cc1ccc(/N=C2/NC(=O)/C(=C/c3cn(-c4ccccc4)nc3-c3ccc([N+](=O)[O-])cc3)S2)cc1`, the inhibition [1] was 88.2%, the inhibition [2] was 58% and the inhibition [3] was 65.1%.
Molecule `COc1ccc(-c2nn(-c3ccccc3)cc2/C=C2\S/C(=N\c3ccc(C)cc3)NC2=O)cc1` has an inhibition [1] of 90%, an inhibition [2] of 92.2% and an inhibition [3] of 75.9%.
`Cc1ccc(/N=C2/NC(=O)/C(=C/c3cn(-c4ccccc4)nc3-c3ccc(Br)cc3)S2)cc1` gave an inhibition [1] of 72.9%, an inhibition [2] of 97.4% and an inhibition [3] of 52.1%.
